How the values were obtained:
Format in all cases: cell-based
S1P4 receptor = target: T1, S1P4 receptor (Homo sapiens, UniProt O95977); experiment: S1P4 functional antagonist assay; conditions: for fold less potent than the hit (1) at S1P4: versus hit compound 1
T1 sequence (O95977 1-384): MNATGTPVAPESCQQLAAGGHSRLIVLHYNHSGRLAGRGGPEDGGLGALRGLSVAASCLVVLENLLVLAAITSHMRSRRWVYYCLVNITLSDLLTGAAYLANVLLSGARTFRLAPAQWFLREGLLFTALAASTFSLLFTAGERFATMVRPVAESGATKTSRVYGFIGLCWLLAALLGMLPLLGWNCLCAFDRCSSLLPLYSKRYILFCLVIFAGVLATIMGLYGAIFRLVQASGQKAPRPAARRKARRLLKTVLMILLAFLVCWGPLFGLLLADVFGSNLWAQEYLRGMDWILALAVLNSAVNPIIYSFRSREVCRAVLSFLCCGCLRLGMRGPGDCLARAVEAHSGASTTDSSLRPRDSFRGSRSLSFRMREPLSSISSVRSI
How it was run: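 U2OS cells co-express a beta-arrestin/TEV protease fusion protein and a beta-lactamase reporter gene under the control of a UAS response element. Beta-lactamase expression is read as FRET from a cleavable, fluorogenic, cell-permeable beta-lactamase substrate. The test compound's antagonism of the S1P4 receptor is reported as an IC50.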

S1P1 = S1P1 (Homo sapiens, UniProt P21453); experiment: S1P selectivity counter screen, functional assay at S1P1
Sequence of S1P1 (P21453 whole entry, species assumed): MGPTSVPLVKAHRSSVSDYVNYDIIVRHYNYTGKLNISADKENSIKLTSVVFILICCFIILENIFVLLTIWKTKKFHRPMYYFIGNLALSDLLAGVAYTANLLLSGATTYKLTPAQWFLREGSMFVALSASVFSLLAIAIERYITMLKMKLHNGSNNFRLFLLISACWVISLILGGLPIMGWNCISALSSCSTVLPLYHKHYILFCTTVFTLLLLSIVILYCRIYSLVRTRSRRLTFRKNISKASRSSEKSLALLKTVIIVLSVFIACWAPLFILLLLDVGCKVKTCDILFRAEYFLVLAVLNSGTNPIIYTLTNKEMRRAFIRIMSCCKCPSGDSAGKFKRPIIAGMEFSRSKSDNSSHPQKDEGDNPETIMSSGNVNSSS

S1P2 = S1P2 (Homo sapiens, UniProt O95136); experiment: S1P selectivity counter screen, functional assay at S1P2
Sequence of S1P2 (O95136 whole entry, species assumed): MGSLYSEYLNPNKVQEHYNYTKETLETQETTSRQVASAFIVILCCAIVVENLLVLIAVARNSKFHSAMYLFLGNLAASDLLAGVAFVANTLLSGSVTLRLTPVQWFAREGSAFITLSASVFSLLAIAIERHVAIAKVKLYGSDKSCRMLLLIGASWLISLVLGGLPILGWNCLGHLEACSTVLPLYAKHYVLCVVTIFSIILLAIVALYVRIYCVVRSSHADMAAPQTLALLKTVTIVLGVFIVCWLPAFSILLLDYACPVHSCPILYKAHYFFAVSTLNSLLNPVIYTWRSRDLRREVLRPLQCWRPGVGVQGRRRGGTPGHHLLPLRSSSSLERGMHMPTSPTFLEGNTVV

S1P3 = S1P3 (Homo sapiens, UniProt Q99500); experiment: S1P selectivity counter screen, functional assay at S1P3
Sequence of S1P3 (Q99500 whole entry, species assumed): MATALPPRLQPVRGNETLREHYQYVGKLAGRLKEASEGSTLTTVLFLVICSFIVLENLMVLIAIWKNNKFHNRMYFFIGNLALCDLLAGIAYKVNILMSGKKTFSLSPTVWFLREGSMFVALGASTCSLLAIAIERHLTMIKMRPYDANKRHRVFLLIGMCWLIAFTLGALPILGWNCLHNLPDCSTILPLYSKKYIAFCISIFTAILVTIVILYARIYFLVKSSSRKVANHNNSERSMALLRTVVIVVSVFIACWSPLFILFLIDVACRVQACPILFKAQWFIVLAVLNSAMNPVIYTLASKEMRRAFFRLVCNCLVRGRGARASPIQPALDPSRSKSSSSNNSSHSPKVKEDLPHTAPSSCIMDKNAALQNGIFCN

For O=C(c1ccc(-c2cc(Cl)ccc2Cl)o1)N1CCc2ccccc21 [4j], the “S1P4 activity in words” value (S1P4 receptor) was “suppressed completely the activity”.
In the case of Cc1cccc(C)c1NC(=O)c1ccc(-c2cccc(Cl)c2)o1 [9b], the “fold less potent than the hit (1) at S1P4” value (S1P4 receptor) is reported as 6 fold.
In the case of Cc1cccc(C)c1NC(=O)c1ccc(-c2cc(Cl)ccc2Cl)o1 [compound 1, 5-(2,5-dichlorophenyl)-N-(2,6-dimethylphenyl)furan-2-carboxamide], the IC50 (S1P1) is reported as greater than 25 µM, the IC50 (S1P2) is reported as greater than 25 µM and the IC50 (S1P3) is reported as greater than 25 µM.
In the case of Cc1cccc(C)c1NC(=O)c1ccc(-c2c(C)cccc2C)o1 [9j], the “S1P4 activity in words” value (S1P4 receptor) is reported as “inactive”.
Cc1cscc1-c1ccc(C(=O)Nc2c(C)cccc2C)o1 [9l] was tested, and the “fold more potent than 9k at S1P4” value (S1P4 receptor; versus 9k) was 1.5 fold.
In the case of Cc1cccc(C)c1NC(=O)c1ccc(-c2ccc(Cl)cc2Cl)o1 [9a], the “fold less potent than mono-chlorinated 9c at S1P4” value (S1P4 receptor; versus 9c) is reported as 7 fold and the “fold less potent than the hit (1) at S1P4” value (S1P4 receptor) is reported as 25 fold.
For Cc1cccc(C)c1N(C)C(=O)c1ccc(-c2ccccc2Cl)o1 [9c], the “fold less potent than the hit (1) at S1P4” value (S1P4 receptor) was 3 fold.
For Cc1cc(CO)cc(C)c1NC(=O)c1ccc(-c2cc(Cl)ccc2Cl)o1 [4t], the IC50 (S1P4 receptor) was 0.036 µM.
Cc1cc(C)c(N(C)C(=O)c2ccc(-c3cc(Cl)ccc3Cl)o2)c(C)c1 [4r] was tested, and the “fold less potent than the homolog 4q at S1P4” value (S1P4 receptor; versus 4q) was “approximately 128 fold”.
